Screening results as filed in PubChem BioAssay.
Most compounds without a hit are left out; they make up all but 2.4% or so of the library.
HMGR II inh = inhibitors of class II HMG-CoA reductase from Enterococcus faecalis; 190,000 compounds, 0.41% hits; purified E. faecalis HMGR, NADPH absorbance 340 nm kinetic; AID 1066; inhibition, % at 10 µM;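 active = inhibition above a set limit, the median over all tested compounds plus 3 SD, cut at about 9.5% in these data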;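 note: enzyme runs in reverse so mevalonate oxidation gives rising NADPH absorbance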
EP2 antag = inhibitors of human EP2 prostaglandin E2 receptor; C6 glioma cells expressing human EP2, cAMP TR-FRET; cells stimulated with saturating PGE2; inhibition, % at 25 µM; 260,000 compounds, 0.52% hits; P43116;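 active = percent inhibition above 40 after rounding to a whole number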;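 note: rat C6 glioma host cells with rolipram phosphodiesterase inhibitor present; the protocol text gives 20 µM as final concentration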
Target sequence (P43116 whole entry, looked up): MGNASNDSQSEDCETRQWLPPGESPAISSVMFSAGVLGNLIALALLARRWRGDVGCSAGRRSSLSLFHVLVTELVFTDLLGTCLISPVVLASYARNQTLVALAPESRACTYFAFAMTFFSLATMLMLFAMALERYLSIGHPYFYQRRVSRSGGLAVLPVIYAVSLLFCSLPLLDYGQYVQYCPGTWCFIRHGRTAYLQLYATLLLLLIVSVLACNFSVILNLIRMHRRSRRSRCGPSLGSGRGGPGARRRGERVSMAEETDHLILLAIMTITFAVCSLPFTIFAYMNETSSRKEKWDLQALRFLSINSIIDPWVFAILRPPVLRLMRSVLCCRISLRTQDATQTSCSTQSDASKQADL
Tb hexokinase = blocks Trypanosoma brucei hexokinase 1 activity | recombinant TbHK1, G6PDH-coupled NADH A340 | inhibition, % at 10 µM | 220,000 compounds, 0.11% hits | AID 1430;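 active = inhibition of 50% or more in the single-dose primary screen; inactive = inhibition below 50%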
MT stabilize HCS = stabilizes microtubules in HeLa cells. % tubulin-high responders, % at 10 µM. 200,000 compounds, 0.83% hits. HeLa tubulin immunostaining HCS, 24 h; share of cells brighter than vehicle mean+2SD;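 active = plate Z-score above 3 for both tubulin-high and condensed-nucleus cell shares, with cell loss under 80%, at 10 µM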;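 note: anti alpha tubulin signal scored within the nucleus-defined area of each cell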
b-catenin transl = alters nuclear translocation of beta-catenin in HeLa cells; 190,000 compounds, 0.3% hits; nuclear translocation activity, % at 5 µM; immunofluorescence imaging;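 active = nuclear translocation activity above 50% at 5 µM, with a well cell count of 50 or more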;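 note: per-cell ratio of nuclear to cytoplasmic median beta-catenin stain intensity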
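assay system = human HeLa cells, endogenous beta-catenin | times = compound treatment 24 h, 37°C, 5% CO2 | detection = Anti-beta-catenin immunofluorescence on PFA-fixed, Triton-permeabilized cells, DAPI nuclei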
EP2 modulator = modulators of human EP2 prostaglandin E2 receptor | induction, % at 25 µM | P43116 | EP2-expressing cells, cAMP HTRF FRET, PGE2 co-stimulation | 260,000 compounds, 0.83% hits;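 active = compounds whose cAMP rise, as percent of the full-agonist control response, exceeds 60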;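 note: rat C6 glioma line stably carrying human EP2 under a CMV promoter; the protocol text gives 20 µM as final concentration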
Each line names hits and unclear results; the compound was inactive in the other large screens; ! = not active in a repeat.

CC(c1ccccc1F)n1cc(C(=O)NCC2CC2)nn1 (stereo not drawn)	none (no result: HMGR II inh, Tb hexokinase, MT stabilize HCS, b-catenin transl)
CCOC(=O)C1(c2ccccc2)CCN(Cc2cccc(C(=O)O)c2)CC1	none
Cc1cc(C)cc(N2C(=O)NC(=O)/C(=C\C=C\c3ccco3)C2=O)c1	EP2 antag 87
CCCCCc1nc2c(c(=O)c3ccccc3n2C)c(=O)n1C1CCCCCC1	EP2 antag 121
O=C1NC(=O)C(=Cc2ccc(-c3cc(Cl)ccc3[N+](=O)[O-])o2)C(=O)N1	EP2 antag 42
Cc1ccc(C2=CCN(CC(=O)Nc3ccc4c(c3)OCO4)CC2)o1	none (no result: HMGR II inh, Tb hexokinase, MT stabilize HCS, b-catenin transl)
CCCCOCCCN1C(C)=CC(=C2C(=O)NC(=S)NC2=O)C=C1C	none (no result: HMGR II inh, MT stabilize HCS)
C#CCOc1ccccc1CN1C2CCC1CC(O)(c1cccc(F)c1)C2 (stereo not drawn)	none (no result: HMGR II inh, Tb hexokinase, MT stabilize HCS, b-catenin transl)
Cc1cc2c(C(C)C)c(O)c(O)c(C=O)c2c(O)c1-c1c(C)cc2c(C(C)C)c(O)c(O)c(C=O)c2c1O	EP2 antag 47! (no result: b-catenin transl)
COC(=O)[C@@H]1C(=O)[C@H](C(=O)OC)[C@@H]2CC[C@H]1N2C	EP2 antag 43 (no result: HMGR II inh, Tb hexokinase, MT stabilize HCS, b-catenin transl)
CN1C(=O)C(C2(C#N)CCCCC2)C(=O)N(C)C1=O	none
C[C@]12CC[C@H](O)CC1=CC[C@@H]1[C@@H]2CC[C@@]2(C)[C@H]1CC[C@]2(C)O	none (no result: HMGR II inh, Tb hexokinase, MT stabilize HCS, b-catenin transl, EP2 modulator)
c1ccc2c([C@@H]3CCN(CCN4CCOCC4)C3)c[nH]c2c1	EP2 antag 53 (no result: HMGR II inh, Tb hexokinase, MT stabilize HCS, b-catenin transl)
CCc1ccc(N2C(=O)NC(=O)/C(=C\C=C\c3ccco3)C2=O)cc1	EP2 antag 61 (no result: HMGR II inh, MT stabilize HCS)
O=C(CN1C2CCC1CC(O)(c1ccccn1)C2)NCc1ccc(F)cc1 (stereo not drawn)	none (no result: HMGR II inh, Tb hexokinase, MT stabilize HCS, b-catenin transl)
C[C@@]12CC[C@@H]3[C@H](CCC4=CC(=O)CC[C@H]43)[C@H]1CC[C@H]2OC1(O)C(=O)c2ccccc2C1=O	EP2 antag 64 (no result: HMGR II inh, Tb hexokinase, MT stabilize HCS, b-catenin transl)
c1ccc(CCNCc2c[nH]c3ccccc23)cc1	none (no result: HMGR II inh, Tb hexokinase, MT stabilize HCS, b-catenin transl)
COc1ccc(C[C@@H]2c3cc(O)c(OC)cc3CCN2C)cc1O	HMGR II inh 20
O=C(O)C[C@@H]1NCc2cc3ccccc3nc21	none (no result: HMGR II inh, Tb hexokinase, MT stabilize HCS, b-catenin transl)
CCOC(=S)SCc1nc2ccccc2c(=O)n1-c1cccc(C(F)(F)F)c1	none (no result: HMGR II inh, Tb hexokinase, MT stabilize HCS, b-catenin transl)
O=P(O)(OP(=O)(O)c1ccccc1)c1ccccc1 (tested in a mixture with another compound)	EP2 antag 49 (no result: HMGR II inh, Tb hexokinase, MT stabilize HCS, b-catenin transl)
CCN1C[C@]2(OC(=O)c3ccccc3NC(C)=O)CCC(OC)[C@]34C1[C@H](CC23)[C@@]1(O)CC(OC)[C@H]2CC4C1(O)[C@H]2OC (stereo partly drawn)	none (no result: HMGR II inh, Tb hexokinase, MT stabilize HCS, b-catenin transl)
CCCCNC(=S)N1CCn2cccc2C1c1cccnc1 (stereo not drawn)	HMGR II inh 11
Cc1cc[c]([Sb]2[O][C@H]([C@H](O)[C@H](O)C(=O)O)[C@@H](CO)[O]2)cc1	EP2 antag 49 (no result: HMGR II inh, Tb hexokinase, MT stabilize HCS, b-catenin transl)
CC(=O)CC(=O)C1C(=O)N(C)C(=O)N(C)C1=O	HMGR II inh 11
O=C1NC(=O)N(Cc2ccc(F)cc2)C(=O)/C1=C\C=C\c1ccco1	EP2 antag 78 (no result: HMGR II inh, MT stabilize HCS)
Oc1c(Cl)c(Cl)c(Cl)c(Cl)c1Cl (tested in a mixture with another compound)	EP2 antag 65 (no result: HMGR II inh, Tb hexokinase, MT stabilize HCS, b-catenin transl)
COc1ccc(C(=O)C23CN4CN(CN(C4)C2)C3)cc1	none
NS(=O)(=O)c1ccc(-c2ccc([As](=O)(O)O)cc2)cc1	EP2 antag 45 (no result: HMGR II inh, Tb hexokinase, MT stabilize HCS, b-catenin transl)
CCc1ccc(C(=O)C23CN4CN(CN(C4)C2)C3)cc1	HMGR II inh 12 (no result: b-catenin transl)
N#CC1=C(N)Oc2c(c(=O)oc3ccccc23)C1c1ccc(OCC(N)=O)cc1 (stereo not drawn)	none (no result: HMGR II inh, Tb hexokinase, MT stabilize HCS, b-catenin transl)
Nc1ccccc1O.O.O=C(O)[C@H]1[O][Sb][O][C@H]1C(=O)O	EP2 antag 54 (no result: HMGR II inh, Tb hexokinase, MT stabilize HCS, b-catenin transl)
O[C@H](CN1CC1)[C@@H](O)CN1CC1	EP2 antag 42 (no result: HMGR II inh, Tb hexokinase, MT stabilize HCS, b-catenin transl)
CSc1nc2ccccc2c(=O)n1-c1ccccc1C	none (no result: HMGR II inh, Tb hexokinase, MT stabilize HCS, b-catenin transl)
CC12CCCCC1(Br)[N+](=O)N2[O-] (stereo not drawn)	none (no result: HMGR II inh, Tb hexokinase, MT stabilize HCS, b-catenin transl)
COc1cc2c(cc1O)C[C@@H]1c3c(cc(O)c(OC)c3-2)CCN1C	none (no result: HMGR II inh, Tb hexokinase, MT stabilize HCS, b-catenin transl)
COc1ccc(C2=NCC(=O)N(CC(=O)NCc3cccs3)c3sc4c(c32)CCCC4)cc1	none (no result: HMGR II inh, Tb hexokinase, MT stabilize HCS, b-catenin transl)
OC12CCCCC1CN(Cc1ccc3ncccc3c1)CC2 (stereo not drawn)	none (no result: HMGR II inh, Tb hexokinase, MT stabilize HCS, b-catenin transl)
CCCN1CCc2cc(O)cc3c2[C@H]1Cc1ccc(O)c(O)c1-3	EP2 antag 77! (no result: HMGR II inh, Tb hexokinase, MT stabilize HCS, b-catenin transl)
COc1ccc(C(F)(F)F)cc1N1C(=O)CC(=O)NC1=O	none (no result: HMGR II inh, Tb hexokinase, MT stabilize HCS, b-catenin transl)
CN1CCc2cc(O)cc3c2[C@H]1Cc1ccc(O)c(O)c1-3	EP2 antag 102! (no result: HMGR II inh, Tb hexokinase, MT stabilize HCS, b-catenin transl)
COc1ccccc1CNC(=O)CN1C2CCC1CC(O)(c1ccco1)C2 (stereo not drawn)	none (no result: HMGR II inh, EP2 antag, Tb hexokinase, MT stabilize HCS, b-catenin transl)
OCCOc1ccc(CN2C3CCC2CC(O)(c2ccccc2F)C3)cc1 (stereo not drawn)	none (no result: HMGR II inh, Tb hexokinase, MT stabilize HCS, b-catenin transl)
Cc1cccc(NP(=O)(Oc2ccccc2F)Oc2ccccc2F)c1C	EP2 modulator 65
CO[C@H]1[C@H](O)[C@@H](O[C@@H]2[C@@H](Oc3cccc4c(O)c5c(=O)oc6ccc(C)c7c(=O)oc(c34)c5c67)O[C@@H](C)[C@H](O)[C@H]2O)O[C@@H](C)[C@@H]1O	EP2 antag 44 (no result: HMGR II inh, Tb hexokinase, MT stabilize HCS, b-catenin transl)
